Assay results published in ChEMBL document CHEMBL3414565, “Discovery of novel AHLs as potent antiproliferative agents” (Eur J Med Chem, 2015).

Tests used:
Type in all cases: functional, cell-based
[1] = Cytotoxicity against human EC9706 cells after 72 hrs by MTT assay; settings: EC9706, 72 h
In short: (§1)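 Cells were grown in RPMI1640 and seeded at 5 × 10^3 cells/well, then left 24 h at 37 °C. Medium was replaced with fresh medium holding a range of compound concentrations, from 10 mM DMSO stocks with final DMSO at most 0.1%. Exposure lasted 72 h. MTT (5 mg/mL) was added for 4 h at 37 °C, formazan was dissolved in DMSO and A570 was read. IC50 came from dose-response curves as mean ± SD of three independent experiments.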

MCF7 = assay: Cytotoxicity against human MCF7 cells after 72 hrs by MTT assay; settings: MCF7, 72 h; in short: as §1
SMMC-7721 = assay: Cytotoxicity against human SMMC7721 cells after 72 hrs by MTT assay; settings: SMMC-7721, 72 h; in short: as §1
MGC-803 = assay: Cytotoxicity against human MGC803 cells after 72 hrs by MTT assay; settings: MGC-803, 72 h; in short: as §1

Row | Compound | IC50 [1] [µM] | IC50 (MCF7) [µM] | IC50 (SMMC-7721) [µM] | IC50 (MGC-803) [µM]
1 | O=c1[nH]cc(F)c(=O)[nH]1 [FLUOROURACIL] | 15.7 | 12.2 | 20.4 | 10.7
2 | CCCCCCCCCCCCSC(=S)N[C@H]1CCOC1=O | 58.3 | 61.1 | 50.3 | 
3 | O=C(CCl)Nc1ccc(C(=O)/C=C/c2ccccc2)cc1 | 6.37 | 2.48 | 12.6 | 6.94
4 | O=C(CCl)Nc1ccc(C(=O)/C=C/c2ccc([N+](=O)[O-])cc2)cc1 | 3.67 | 3.91 | 9.06 | 2.35
5 | O=C(CCl)Nc1ccc(C(=O)/C=C/c2ccc(F)c(F)c2)cc1 | 4.63 | 2.29 | 5.96 | 3.19
6 | CCCCCCCCCCCCCCSC(=S)N[C@H]1CCOC1=O | 66.2 | 30.5 | 56.8 | 
7 | CCSC(=S)N[C@H]1CCOC1=O | > 128 | > 128 | > 128 | > 128
8 | O=C(CSC(=S)N[C@H]1CCOC1=O)Nc1ccc(Cl)cc1 | > 128 | 50.3 | > 128 | 
9 | Cc1ccc(NC(=O)CSC(=S)N[C@H]2CCOC2=O)cc1 | 93.9 | 33.5 | 32.7 | 44.3
10 | O=C(CSC(=S)N[C@H]1CCOC1=O)Nc1ccc(O)cc1 | > 128 | > 128 | > 128 | 80
11 | O=C(CSC(=S)N[C@H]1CCOC1=O)Nc1ccc(F)cc1 | 67.1 | 5.83 | > 128 | 37.6
12 | CCCCCCCCSC(=S)N[C@H]1CCOC1=O | > 128 | > 128 | 65 | > 128
13 | O=C(CSC(=S)N[C@H]1CCOC1=O)Nc1ccc(C(=O)/C=C/c2ccc(Br)cc2)cc1 | 91.2 | 18.7 | 18 | 19.6
14 | O=C(CCl)Nc1ccc(C(=O)/C=C/C=C/c2ccccc2)cc1 | 10.7 | 4.59 | 36.7 | 5.97
15 | CCCCSC(=S)N[C@H]1CCOC1=O | > 128 | > 128 | > 128 | > 128
16 | COc1cccc(/C=C/C(=O)c2ccc(NC(=O)CCl)cc2)c1 | 5.97 | 3.02 | 10.3 | 2.91
17 | CCCCCCSC(=S)N[C@H]1CCOC1=O | > 128 | > 128 | > 128 | > 128
18 | O=C(CCl)Nc1ccc(C(=O)/C=C/c2ccc(Br)cc2)cc1 | 10.1 | 4.64 | 13.3 | 6.05
19 | O=C(CSC(=S)N[C@H]1CCOC1=O)Nc1ccc(C(=O)/C=C/c2ccccc2)cc1 | 44.9 | 44.3 | > 128 | 24.8
20 | Cc1ccc(/C=C/C(=O)c2ccc(NC(=O)CCl)cc2)cc1 | 7.15 | 9.18 | 22.9 | 3.6
21 | O=C(CCl)Nc1ccc(C(=O)/C=C/c2cccc(Cl)c2)cc1 | 5.56 | 5.34 | 7.76 | 2.01
22 | O=C(CSC(=S)N[C@H]1CCOC1=O)Nc1ccc(Cl)cc1Cl | > 128 | 29.2 | > 128 | 48.5
23 | O=C(CSC(=S)N[C@H]1CCOC1=O)Nc1ccc(C(=O)/C=C/c2ccc(F)cc2)cc1 | 46.1 | 83.7 | > 128 | 45.7

Row | Compound | IC50 [1] [µM] | IC50 (MCF7) [µM] | IC50 (SMMC-7721) [µM] | IC50 (MGC-803) [µM]
24 | O=C(CSC(=S)N[C@H]1CCOC1=O)Nc1cccc([N+](=O)[O-])c1 | > 128 | 5.46 | > 128 | 58.9
25 | O=C(CSC(=S)N[C@H]1CCOC1=O)Nc1ccc(C(=O)/C=C/c2cccc(Cl)c2)cc1 | 32.5 | 11.6 | 39.1 | 15.6
26 | Cc1cccc(NC(=O)CSC(=S)N[C@H]2CCOC2=O)c1C | > 128 | > 128 | 42.1 | 
27 | O=C(CSC(=S)N[C@H]1CCOC1=O)Nc1ccccc1 | > 128 | > 128 | > 128 | 39.7
28 | O=C(CSC(=S)N[C@H]1CCOC1=O)Nc1ccc(C(=O)/C=C/c2ccc([N+](=O)[O-])cc2)cc1 | > 128 | 2.67 | > 128 | 29.4
29 | O=C(CSC(=S)N[C@H]1CCOC1=O)Nc1cccc(Cl)c1 | 107 | 46.6 | > 128 | 21.8
30 | O=C(CSC(=S)N[C@H]1CCOC1=O)Nc1ccc(C(=O)/C=C/c2ccc(Cl)cc2)cc1 | 38.9 | 20.2 | > 128 | 6.9
31 | CC(=O)c1ccc(NC(=O)CSC(=S)N[C@H]2CCOC2=O)cc1 | > 128 | > 128 | > 128 | 99.4
32 | O=C(CSC(=S)N[C@H]1CCOC1=O)Nc1ccc(Br)cc1 | 67.4 | 66.5 | 28.3 | 
33 | COc1cc(/C=C/C(=O)c2ccc(NC(=O)CCl)cc2)cc(OC)c1OC | 2.73 | 1.32 | 3 | 1.72
34 | Cc1cccc(NC(=O)CSC(=S)N[C@H]2CCOC2=O)c1 | > 128 | 63.2 | > 128 | 36.6
35 | COc1ccc(NC(=O)CSC(=S)N[C@H]2CCOC2=O)cc1 | > 128 | > 128 | > 128 | 62.1
36 | CCCCCCCCCC(=O)CC(=O)N[C@H]1CCOC1=O | > 128 | 37.3 | > 128 | 102
37 | O=C(CSC(=S)N[C@H]1CCOC1=O)Nc1cccc(C(F)(F)F)c1 | 79.7 | 3.13 | > 128 | 17.9
38 | O=C(CCl)Nc1ccc(C(=O)/C=C/c2ccc(Cl)cc2)cc1 | 8.34 | 4.1 | 8.16 | 4.96
39 | O=C(CSC(=S)N[C@H]1CCOC1=O)Nc1ccccc1Cl | > 128 | 90.8 | 49.9 | 31.9
40 | CCOC(=O)c1ccc(NC(=O)CSC(=S)N[C@H]2CCOC2=O)cc1 | 112 | 60.2 | 64.9 | 21.7
41 | CSC(=S)N[C@H]1CCOC1=O | > 128 | > 128 | > 128 | > 128
42 | O=C(CSC(=S)N[C@H]1CCOC1=O)Nc1ccccc1F | > 128 | 28.6 | > 128 | 
43 | O=C(CCl)Nc1ccc(C(=O)/C=C/c2ccccc2Cl)cc1 | 6.98 | 5.26 | 11.1 | 2.75
44 | O=C(CCl)Nc1ccc(C(=O)/C=C/c2ccc(F)cc2)cc1 | 8.6 | 5.47 | 15.1 | 4.68
45 | CCCCc1ccc(NC(=O)CSC(=S)N[C@H]2CCOC2=O)cc1 | 44.2 | 40.2 | 27.3 | 20.5
